Screening results: PubChem, Johns Hopkins Ion Channel Center
KCNQ1 act – potentiates or activates the human KCNQ1 potassium channel; hit rate 0.35% among 310,000; AID 2648; CHO-K1 KCNQ1, thallium flux FluxOR fluorescence; hits give high values; P51787; B-score at 10 µM;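 active = fluorescence ratio B-score, a plate-corrected score, at least three library SD, with initial intensity B-score within 5 SD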
Target sequence (P51787 whole entry, looked up): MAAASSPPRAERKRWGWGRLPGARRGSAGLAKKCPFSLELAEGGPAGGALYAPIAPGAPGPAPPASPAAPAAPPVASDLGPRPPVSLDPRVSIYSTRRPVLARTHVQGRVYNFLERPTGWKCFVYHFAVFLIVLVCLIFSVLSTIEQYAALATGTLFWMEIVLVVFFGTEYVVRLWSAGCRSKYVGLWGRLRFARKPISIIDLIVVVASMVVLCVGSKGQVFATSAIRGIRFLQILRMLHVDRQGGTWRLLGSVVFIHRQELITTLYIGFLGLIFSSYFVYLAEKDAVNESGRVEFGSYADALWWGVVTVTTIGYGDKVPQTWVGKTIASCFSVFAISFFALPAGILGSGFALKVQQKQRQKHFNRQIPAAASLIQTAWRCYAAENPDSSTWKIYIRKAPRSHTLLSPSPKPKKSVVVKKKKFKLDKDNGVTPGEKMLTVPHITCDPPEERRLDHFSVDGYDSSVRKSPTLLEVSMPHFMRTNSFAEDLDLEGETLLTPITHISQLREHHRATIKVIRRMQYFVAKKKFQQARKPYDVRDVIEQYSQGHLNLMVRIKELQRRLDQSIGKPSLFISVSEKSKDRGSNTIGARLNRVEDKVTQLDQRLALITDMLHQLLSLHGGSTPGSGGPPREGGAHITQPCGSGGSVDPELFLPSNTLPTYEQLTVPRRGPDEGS
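Medium – assay buffer, equal DMSO in all wells · Material – CHO-K1 cell line with stable KCNQ1 potassium channel expression · Signal – kinetic FluxOR thallium fluorescence, 10-s 1-Hz baseline, 110-s post-stimulus read · Compound – single concentration per compound, DMSO matched to controls · Schedule – 37 °C overnight plating, 90-min dark dye load, 20-min compound pretreatment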
KCNK9 block – blocks the human KCNK9 two-pore domain potassium channel. Q9NPC2. HEK293 KCNK9, FluxOR thallium flux fluorescence; hits give low values. B-score at 10 µM. hit rate 1.2% among 310,000;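 active = ratio B-score over 3 SD below the library mean, with starting fluorescence within 5 SD of its mean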;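 also: negative B-score means less thallium flux so channel inhibition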
KCNK3 block – human KCNK3 channel inhibition, primary screen; O14649; CHO-KCNK3 thallium flux, FluxOR fluorescence; hits give low values; B-score at 10 µM; hit rate 0.84% among 340,000; AID 602410;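 active = B-score under library mean minus 4 SD, starting fluorescence ratio at most library mean plus 5 SD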;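 also: more negative B-score means stronger inhibition of thallium flux through KCNK3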
hERG rescue – hERG (human) protection from proarrhythmic block; CHO-hERG, FluxOR thallium flux, dofetilide IC70 present; activation (rescue from dofetilide block), less the hit threshold, % at 10 µM; hit rate 0.51% among 310,000;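 active = activation above the mean of controls blocked by dofetilide plus 5 SD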;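 also: thallium influx through hERG after potassium depolarization seen as dye fluorescence rise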
KCNQ1 inh – blocks the human KCNQ1 potassium channel. AID 2642. CHO-K1 KCNQ1, FluxOR thallium flux fluorescence; hits give high values. B-score at 10 µM. hit rate 1.3% among 310,000;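 active = compounds whose thallium flux B-score, printed positive for inhibition, exceeds three library SD while starting fluorescence stays within three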;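 also: channel opened by potassium depolarization with thallium stimulus after 20 min compound exposure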
Kir21 block – inhibitors of mouse Kir2.1 inward-rectifier potassium channel. HEK293-Kir2.1, FluxOR thallium flux fluorescence; hits give low values. B-score at 10 µM. hit rate 0.85% among 310,000;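 active = fluorescence ratio B-score at or below minus 3 SD of library scores, with starting-brightness B-score within 2 SD, cut at about -4.2 in these data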;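 also: channel flux triggered by added potassium and thallium sulfate stimulus; B-score of peak minus minimum fluorescence over baseline after thallium stimulus; more negative B-score means stronger Kir2.1 block with less thallium influx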
KCNK9 inh conf – human KCNK9 inhibitor confirmation; AID 492992; shares compounds with KCNK9 block; HEK293 KCNK9 cells, FluxOR thallium flux fluorescence; hit rate 43% among 4,900; inhibition, % at 10 µM;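 active = thallium signal inhibited by more than 5 SD of the compound-free buffer control wells, on both duplicate plates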;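 also: 0% = assay buffer control wells without compound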
Kir2-1 spec – mouse Kir2.1 off-target activity of KCNK9 modulators | hit rate 4% among 4,900 | shares compounds with KCNK9 block | inhibition, % at 10 µM | Kir2.1 cells, FluxOR thallium flux fluorescence;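 active = thallium signal drop more than 5 SD beyond the mean of the no-compound control wells, seen in both duplicate plates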;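 also: signal is fluorescence rise after thallium addition divided by baseline fluorescence; plate controls were assay buffer only for no effect and full block by chlorpromazine control for full effect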
HEK293 Tl ctr – non-induced cell nonspecific activity of KCNK9 modulators | shares compounds with KCNK9 block | non-induced KCNK9-HEK293, FluxOR thallium flux | inhibition, % at 10 µM | hit rate 40% among 4,900;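 active = thallium signal drop beyond 5 SD of the untreated control mean, on both duplicate plates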;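 also: plate controls were buffer only IC0 wells for no effect and SID17386958 at its maximal inhibitory level for full effect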
* hit, by the source's call; i = inactive; · = not tested or not shown. Sampled rows, rich in hits. Any-hit rate of the full collection: about 3.8%.

SMILES	KCNQ1 act	KCNK9 block	KCNK3 block	hERG rescue	KCNQ1 inh	Kir21 block	KCNK9 inh conf	Kir2-1 spec	HEK293 Tl ctr
CCSc1nc2ccccc2n1Cc1ccccc1F	i	i	i	-10	i	-2.5	·	·	·
Nc1nc(-c2cccs2)c(-c2cccs2)s1	i	-8.8*	i	-13	i	-1.5	44%*	i	i
O=C(NC12CC3CC(CC(C3)C1)C2)c1cc(F)c(F)c(F)c1F	i	i	i	-1	i	-0.62	i	i	i
CC1(C)Cc2ccccc2C(NNC(=O)c2ccc(Br)o2)=N1	i	i	i	-13	i	-0.19	·	·	·
COc1ccc(-c2cn(-c3ccc(C)cc3)c(=O)n2CC(=O)Nc2ccc(OC)cc2OC)cc1	i	i	i	-13	i	-0.03	i	i	i
O=C(NCCC(=O)N(CCc1ccccc1)Cc1ccccc1)c1ccc([N+](=O)[O-])cc1	i	i	i	-18	i	-1.4	·	·	·
S=C(c1ccc(-c2cc(Cl)ccc2Cl)o1)N1CCCCC1	i	-12*	i	-8	i	-1.1	46%*	i	42%*
CC(C)n1nc(C(=O)NNC(=O)c2ccc(OC(F)F)cc2)c2ccccc2c1=O	·	·	i	·	·	·	·	·	·
COc1cccc(-n2cc(CN(C)Cc3nc(Cc4cccc(F)c4)no3)cn2)c1	i	i	i	-19	i	-0.38	i	i	i
CCC1(O)CC(c2ccccc2)=NN1C(=O)c1ccccc1F (stereo not drawn)	i	i	i	-2	i	0.83	·	·	·
COc1ccc(OC)c(S(=O)(=O)N2CCN(c3c(C)cccc3C)CC2)c1	i	-11*	i	-17	i	1.8	52%*	i	34%*
CC(=O)Cn1nnc2sc3c(c2c1=O)CCC(C(C)(C)C)C3 (stereo not drawn)	i	i	i	-9	i	-0.53	·	·	·
CCOC(=O)C1(Cc2ccc(Cl)cc2)CCN(C(=O)c2cnc(C)cn2)CC1	i	i	i	-13	i	1.8	·	·	·
Cc1ccc(Nc2cc(C)c3c(O)cccc3n2)cc1C	i	i	i	-16	i	-1.8	·	·	·
O=C(COC(=O)c1ccccc1SCC(=O)N1CCCC1)Nc1ccccc1C(F)(F)F	i	i	i	-8	i	-0.12	·	·	·
O=C(Nc1ccccc1)c1ccccc1OCc1cccc([N+](=O)[O-])c1	i	-12*	i	-11	i	0.34	i	i	28%*
Cn1c(=O)c2c(nc(CN3CCN(c4ccccc4F)CC3)n2CCCc2ccccc2)n(C)c1=O	i	i	i	-7	i	0.39	i	i	i
Cc1ccc2cccc(N=Cc3c(C)[nH]n(-c4ccccc4)c3=O)c2n1	i	-10*	i	-2	i	-0.02	47%*	i	i
CC(C)(CN1CCN(Cc2ccccc2)CC1)NS(=O)(=O)c1ccccc1	i	i	i	-9	i	-2	·	·	·
O=C(O)c1ccc2ncc(NC(=O)c3ccc(F)cc3)c(=O)n2c1	i	i	i	-6	i	-0.81	·	·	·
Cc1ccc(C(=O)CCCn2nnc(-c3cccnc3)n2)cc1C	i	i	i	-5	i	0.18	i	i	i
CN(Cc1cc(-c2ccccc2)on1)C(=O)c1cc(COc2c(F)cccc2F)on1	i	-13*	i	-19	i	-0.92	66%*	i	30%*
CCC(CO)n1c(SCc2cc(=O)oc3cc(C)ccc23)nc2ccccc2c1=O (stereo not drawn)	i	-12*	i	-9	i	0.2	53%*	i	26%*
CSc1ccccc1NC(=O)c1cc(S(=O)(=O)N(C)C)ccc1N1CCCC1	i	i	i	-10	i	0.42	i	i	i
O=C(Cc1ccc(Cl)cc1)Nc1ccc(N2CCN(C(=O)c3ccco3)CC2)c(Cl)c1	i	-9.8*	i	-2	i	-0.2	30%*	35%*	i
O=C(O)CC1S/C(=N/N=C/c2ccccn2)NC1=O (stereo not drawn)	i	i	i	-3	i	2.4	·	·	·
